For 2 molecules, IC50 results are on record in ChEMBL document CHEMBL1143402 (PLoS Med, 2006).

The subject of assay [1] is Mycobacterium tuberculosis. Put plainly: Inhibition of fatty acid synthesis in Mycobacterium bovis BCG after 60 mins. The format is functional, organism-based. Conditions: variant bovis BCG, 1 h. A digest of the protocol:
(§1)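 M. bovis BCG culture incubated with compound or DMSO plus 2-^14C acetate at 37 °C for 60 min. Cells saponified with KOH/methanol, acid-extracted into hexane, methyl-esterified. Fatty and mycolic acid subclasses separated by two-solvent TLC (n = 3) and quantified by phosphorimaging as % of control.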

Assay [2] has as its system Mycobacterium tuberculosis. The assay is described as follows: Inhibition of alpha-mycolic acid synthesis in Mycobacterium bovis BCG after 60 mins. Conditions: variant bovis BCG, 1 h. The format is functional, organism-based. A digest of the protocol:
as §1

As usually defined, the IC50 is the concentration needed to halve the response being measured. Take `C[C@]1(COc2ccc(N3CCC(Oc4ccc(OC(F)(F)F)cc4)CC3)cc2)Cn2cc([N+](=O)[O-])nc2O1`: the IC50 in assay [1] and in assay [2] was above 0.25 µg/mL each time.

Consider `NNC(=O)c1ccncc1` [ISONIAZID], for which the IC50 in assay [1] was above 4 µg/mL.
